A word on the IC50: it is the concentration that gives 50% inhibition. Read a low IC50 as greater potency.

For series [1], the system named is Plasmodium falciparum. Briefly: Antiplasmodial activity against chloroquine-sensitive Plasmodium falciparum D10 after 48 hrs by lactate dehydrogenase assay. The series is classed as functional, organism-based. The following applies: D10, 48 h. In a few lines:
(§1)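 P. falciparum D10 (CQ-sensitive) and K1 (CQ-resistant) kept in continuous in vitro culture, synchronized with 5% D-sorbitol at ring stage when needed; growth read by parasite lactate dehydrogenase assay; each compound run in duplicate on two separate occasions.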

For series [2], the system named is Plasmodium falciparum. In words: Antiplasmodial activity against chloroquine-resistant Plasmodium falciparum K1 after 48 hrs by lactate dehydrogenase assay. The series is classed as functional, organism-based. The note with it: K1, 48 h. The method, boiled down:
as §1

Series [3] concerns Plasmodium falciparum. Briefly: Resistance index, ratio of IC50 for chloroquine-resistant Plasmodium falciparum K1 to IC50 for chloroquine-sensitive Plasmodium falciparum D10. The series is classed as functional. In a few lines:
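Resistance index computed as IC50 (K1)/IC50 (D10), both from the pLDH assay, each run in duplicate on two separate occasions.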

The subject of the next series is CHO. In words: Cytotoxicity against CHO cells after 48 hrs by MTT assay. The series is classed as cell-based. The note with it: Cricetulus griseus. In a few lines:
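CHO cells in DMEM:Ham's (1:1) with 10% heat-inactivated FCS and gentamicin, 37 °C, 5% CO2; 1×10^4 cells/well seeded 24 h, then serial dilutions from DMSO stocks (100–0.01 µg/ml) for 48 h, with medium and DMSO controls.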

Series [4] is described as follows: Selectivity index, ratio of IC50 for CHO cells to IC50 for chloroquine-sensitive Plasmodium falciparum D10. The note with it: hamster, CHO cells (cytotoxicity) versus Plasmodium falciparum D10; read-out: Ratio IC50. The series is classed as toxicity, cell-based.
Series [5] in a line: Selectivity index, ratio of IC50 for CHO cells to IC50 for chloroquine-resistant Plasmodium falciparum K1. The format is toxicity, cell-based. The following applies: hamster, CHO cells (cytotoxicity) versus Plasmodium falciparum K1; read-out: Ratio IC50.
Series [6] relates to Erythrocyte. In words: Induction of [3H]-chloroquine accumulation in erythrocytes infected with chloroquine-resistant Plasmodium falciparum K1 trophozoites at 5 uM pre-incubated for 15 mins before exposure to [3H]-chloroquine measured after 1 hr by liquid scintillation counting relative to control. The format is functional. In a few lines:
(§2)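 Synchronized K1-infected erythrocytes at trophozoite stage (1% hematocrit, 5% parasitemia) preincubated with test compound 15 min at 37 °C, then 4 nM 3H-CQ for 1 h at 37 °C; cells spun through dibutylphthalate, pellet digested and counted by liquid scintillation; accumulation expressed relative to untreated control; verapamil 5 µM positive control.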

Series [7] has as its system Plasmodium falciparum. Briefly: Antiplasmodial activity against Plasmodium falciparum schizonts assessed as parasitemia at IC50 concentration treated until all schizonts had burst and invasion was assumed to have occurred by Giemsa staining-based microscopy (reference value: 8.83%). The format is functional.
For series [8], the system named is Plasmodium falciparum. Briefly: Antiplasmodial activity against Plasmodium falciparum schizonts assessed as change in parasitemia at IC50 concentration treated until all schizonts had burst and invasion was assumed to have occurred by Giemsa staining-based microscopy relative to control. The format is functional.
Series [9] can be described thus: Cytotoxicity in un-parasitized erythrocytes assessed as morphological changes at 6.25 ug/ml after 48 hrs by phase contrast microscopy. The following applies: erythrocyte. The format is cell-based. The method, boiled down:
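Unparasitized erythrocytes (hematocrit 2%) held 48 h with 6.25 µg/ml compound (diluted from 100 µg/ml stocks), then fixed with 1% glutaraldehyde in paraformaldehyde; cell shape of 20 µl samples examined by phase-contrast light microscopy at ×1000.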

The test system of series [10] is Erythrocyte. In words: Induction of [3H]-chloroquine accumulation in erythrocytes infected with chloroquine-resistant Plasmodium falciparum K1 trophozoites at 1 ug/ml pre-incubated for 15 mins before exposure to [3H]-chloroquine measured after 1 hr by liquid scintillation counting relative to control. The series is classed as functional, cell-based. The method, boiled down:
as §2

The source made the active and inactive calls. The rule behind the calls is not given here.

Turning to `CN1CCN(CC(O)COc2cccc3ccccc23)CC1` (racemic), the IC50 with Plasmodium falciparum [1] is 41.8 µM; in the series with Plasmodium falciparum [2] it was 7.23 µM; in the series with CHO it was 261 µM. Besides, the “Ratio IC50” value in the series with Plasmodium falciparum [3] is 0.17. Moreover, the selectivity ratio is 6.2 in [4] and 36.1 in [5].
As to `CC(C)c1c(O)ccc2c1CC[C@H]1C(C)(C)CCC[C@]21C` [TOTAROL], the values for the IC50 in the series with Plasmodium falciparum [1], in the series on Plasmodium falciparum [2] and in the series with CHO were 11.8 µM, 11.7 µM and 170 µM, respectively. Moreover, the “Ratio IC50” value in the series on Plasmodium falciparum [3] was determined as 0.99. In addition, the selectivity ratio in series [4] was found to be 14.5; in series [5], 14.6.
Consider `COc1ccc(CCN(C)CCCC(C#N)(c2ccc(OC)c(OC)c2)C(C)C)cc1OC` (stereo unspecified), for which the “fold change (FC)” value in the series with Erythrocyte [6] is greater than 3.
`OC(CNCc1ccccc1)COc1cccc2ccccc12` (racemic): the half-maximal inhibitory concentration (IC50) with Plasmodium falciparum [1] turned out to be 5.18 µM; in the series on Plasmodium falciparum [2], 0.73 µM; with CHO, 8.27 µM. In addition, in the series with Plasmodium falciparum [3], the “Ratio IC50” value was 0.14. Moreover, the selectivity ratio in series [4] came to 1.6; in series [5], 11.2. Also, the Activity stood at 10.24% with Plasmodium falciparum [7] and 1.41% with Plasmodium falciparum [8].
As to `CC(C)c1c(OCC(O)CN2CCCCC2)ccc2c1CC[C@H]1C(C)(C)CCC[C@]21C` (stereo partly specified), the IC50 in the series on Plasmodium falciparum [1] was found to be 1.08 µM; in the series with Plasmodium falciparum [2], 0.75 µM; in the series with CHO, 2.99 µM. The “Ratio IC50” value in the series on Plasmodium falciparum [3] was determined as 0.7. Besides, the selectivity ratio was found to be 2.8 in series [4] and 4 in series [5].
With `CC(C)c1c(OCC(O)CN2CCN(C)CC2)ccc2c1CC[C@H]1C(C)(C)CCC[C@]21C` (stereo partly specified), the IC50 in the series on Plasmodium falciparum [1] came out at 1.36 µM; in the series on Plasmodium falciparum [2], 1.39 µM; in the series with CHO, 3.73 µM. For the same molecule, the “Ratio IC50” value in the series with Plasmodium falciparum [3] was determined as 1.03. Besides, the selectivity ratio in [4] and in [5] was 2.7 throughout. In addition, the Activity result in series [9] is listed as “Toxic”. Besides, the outcome in the series with Erythrocyte [10] was Active.
Take `CC(C)c1c(OCC(O)CN2CCOCC2)ccc2c1CC[C@H]1C(C)(C)CCC[C@]21C` (mixture of isomers): the IC50 was 2.07 µM with Plasmodium falciparum [1], 0.56 µM with Plasmodium falciparum [2] and 5.61 µM in the series on CHO. For the same molecule, the “Ratio IC50” value in the series on Plasmodium falciparum [3] is 0.27. Besides, the figures for the selectivity ratio in [4] and in series [5] were 2.7 and 10, respectively.
Turning to `OC(CNCc1ccccc1)COc1ccc2ccccc2c1` (racemic), the values for the IC50 in the series on Plasmodium falciparum [1], with Plasmodium falciparum [2] and with CHO were 6.77 µM, 13.5 µM and 123 µM, respectively. For the same molecule, the “Ratio IC50” value in the series on Plasmodium falciparum [3] turned out to be 2. For the same molecule, the selectivity ratio in series [4] was determined as 18.2; in [5] it was 9.1.
Regarding `CC(C)c1c(OCC(O)CN2CCN(c3ccnc4cc(Cl)ccc34)CC2)ccc2c1CC[C@H]1C(C)(C)CCC[C@]21C` (single isomer, unassigned), the figures for the IC50 with Plasmodium falciparum [1], in the series on Plasmodium falciparum [2] and with CHO were 1.42 µM, 0.93 µM and 94.2 µM, respectively. For the same molecule, the “Ratio IC50” value in the series on Plasmodium falciparum [3] is 0.64. Besides, the selectivity ratio in [4] is 67.3; in [5], greater than 100.
With `c1ccc(OCC2CO2)cc1` (stereo unspecified), in the series on Plasmodium falciparum [1], inhibition was half-maximal at 77 µM (IC50).
On the same count and under the same terms, as for `c1ccc2c(OCC3CO3)cccc2c1` (stereo unspecified), the figure is greater than 100 µM.
Regarding `CC(C)NCC(O)COc1cccc2ccccc12` (racemic) [PROPRANOLOL], the results for the Activity in the series with Plasmodium falciparum [7] and in the series on Plasmodium falciparum [8] were 5.35% and -3.48%, respectively.
Take `CCN(CC)CC(O)COc1ccc2c(c1C(C)C)CC[C@H]1C(C)(C)CCC[C@]21C` (stereo partly specified): the values for the 50% inhibitory concentration (IC50) with Plasmodium falciparum [1], with Plasmodium falciparum [2] and in the series with CHO were 0.61 µM, 0.63 µM and 7.73 µM, respectively. In addition, in the series on Plasmodium falciparum [3], the “Ratio IC50” value is given as 1.04. The selectivity ratio in series [4] amounted to 12.7; in series [5], 12.2.
`CC(C)c1c(OCC(O)CN2CCN(c3ccccc3Cl)CC2)ccc2c1CC[C@H]1C(C)(C)CCC[C@]21C` (single isomer, unassigned): the results for the IC50 with Plasmodium falciparum [1], with Plasmodium falciparum [2] and with CHO were 3.25 µM, 0.94 µM and 186 µM, respectively. For the same molecule, in the series with Plasmodium falciparum [3], the “Ratio IC50” value is reported as 0.23. Moreover, the results for the selectivity ratio in series [4] and in series [5] were 57.3 and 207, respectively.
On to `CN1CCN(CC(O)COc2ccc3ccccc3c2)CC1` (racemic), for which the values for the IC50 in the series with Plasmodium falciparum [1], in the series with Plasmodium falciparum [2] and with CHO were 42.9 µM, 8.21 µM and 149 µM, respectively. Also, the “Ratio IC50” value in the series with Plasmodium falciparum [3] is on record as 0.19. The selectivity ratio in series [4] amounted to 3.5; in series [5], 18.1.
On to `CC(C)c1c(OCC(O)CN2C(=O)c3ccccc3C2=O)ccc2c1CC[C@H]1C(C)(C)CCC[C@]21C` (stereo partly specified), for which the IC50 came to 9.55 µM in the series on Plasmodium falciparum [1] and 48.3 µM in the series on Plasmodium falciparum [2]. Moreover, the “Ratio IC50” value in the series on Plasmodium falciparum [3] worked out at 5.06.
Take `CCOc1ccccc1N1CCN(CC(O)COc2ccc3c(c2C(C)C)CC[C@H]2C(C)(C)CCC[C@]32C)CC1` (stereo partly specified): the IC50 amounted to 1.62 µM in the series with Plasmodium falciparum [1], 1.01 µM with Plasmodium falciparum [2] and 183 µM in the series with CHO. In the series on Plasmodium falciparum [3], the “Ratio IC50” value turned out to be 0.62. Further, the selectivity ratio in [4] was found to be 113; in series [5] it was 181.
In the series with Plasmodium falciparum [1], `Oc1cccc2ccccc12` [1-NAPHTHOL] gave an IC50 of 56.5 µM.
Turning to `CC(C)c1c(OCC(O)CNCc2ccccc2)ccc2c1CC[C@H]1C(C)(C)CCC[C@]21C` (stereo partly specified), the IC50 amounted to 6.47 µM with Plasmodium falciparum [1], 0.65 µM with Plasmodium falciparum [2] and 14.4 µM in the series on CHO. The “Ratio IC50” value in the series on Plasmodium falciparum [3] worked out at 0.1. For the same molecule, the selectivity ratio in series [4] was determined as 2.2; in series [5], 22.3. In addition, the values for the Activity entry (in series [9]; with Plasmodium falciparum [7]; with Plasmodium falciparum [8]) were “Non-toxic”, 8.31% and -0.52%, respectively.
On to `CC(C)NCC(O)COc1ccc2c(c1C(C)C)CC[C@H]1C(C)(C)CCC[C@]21C` (stereo partly specified), for which the results for the IC50 in the series with Plasmodium falciparum [1], in the series on Plasmodium falciparum [2] and with CHO were 1.05 µM, 0.17 µM and 1.28 µM, respectively. In the series on Plasmodium falciparum [3], the “Ratio IC50” value was determined as 0.14. The figures for the selectivity ratio in series [4] and in series [5] were 1.2 and 8.7, respectively. In addition, the Activity result is recorded as “Non-toxic” in series [9], 5.43% in the series with Plasmodium falciparum [7] and -3.4% in the series with Plasmodium falciparum [8].
As to `CC(C)c1c(OCC(O)CN2CCN(c3ccccc3)CC2)ccc2c1CC[C@H]1C(C)(C)CCC[C@]21C` (stereo partly specified), the IC50 with Plasmodium falciparum [1] came to 2.56 µM; with Plasmodium falciparum [2] it was 1.81 µM; with CHO it was 105 µM. Further, the “Ratio IC50” value with Plasmodium falciparum [3] is given as 0.71. Moreover, the selectivity ratio was determined as 41.2 in series [4] and 58.1 in series [5].
Turning to `CN1CCN(CC(O)COc2ccccc2)CC1` (racemic), the IC50 in the series with Plasmodium falciparum [1] is greater than 100 µM.
Regarding `CC(C)c1c(OCC2CO2)ccc2c1CC[C@H]1C(C)(C)CCC[C@]21C` (stereo partly specified), the IC50 is 10.3 µM in the series on Plasmodium falciparum [1] and 14 µM in the series with Plasmodium falciparum [2]. Besides, in the series with Plasmodium falciparum [3], the “Ratio IC50” value came out at 1.36.
`Oc1ccc2ccccc2c1` [BETANAPHTHOL] came in with an IC50 in the series on Plasmodium falciparum [1] greater than 100 µM.
On the same count and under the same terms, the result for `Oc1ccccc1` [PHENOL] reads greater than 100 µM.
Still for that read-out and setting: as for `OC(COc1cccc2ccccc12)CN1CCN(c2ccccc2Cl)CC1` (racemic), the figure is greater than 100 µM.
